# Experimental data: ChEMBL document CHEMBL1144800, “Synthesis and antimicrobial properties of monensin A esters” (2008)
# Calls of active or inactive are those of the source. No cut-off for these calls is given here.
# Legend:
# [1] = tested on: Proteus vulgaris; assay: Antibacterial activity against Proteus vulgaris NCTC 4635 at 400 ug/disc after 18 hrs by disc diffusion assay; format: functional, organism-based
# Procedure, shortened: (§1)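 Disc diffusion on Mueller–Hinton II agar per CLSI guidelines. Compound in ethanol applied to 9 mm filter paper discs at 400 µg per disc, then dried and placed on the agar surface. Growth inhibition zone diameter read after 18 h at 35 °C.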
# [2] = tested on: Staphylococcus epidermidis; assay: Antibacterial activity against Staphylococcus epidermidis ATCC 12228 after 18 hrs by serial agar dilution method; format: functional; settings: ATCC 12228, 18 h
# Procedure, shortened: (§2)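 MIC by twofold serial agar dilution in Mueller–Hinton II agar per CLSI, run only for compounds that gave an inhibition zone in disc assay. Compounds dissolved in DMSO, tested at 3.125–400 µg/ml in agar. Final inoculum 10^4 CFU/ml. […] DMSO control included.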
# [3] = tested on: Bacillus subtilis; assay: Antibacterial activity against Bacillus subtilis ATCC 6633 after 18 hrs by serial agar dilution method; format: functional; settings: ATCC 6633, 18 h; procedure, shortened: as §2
# [4] = tested on: Staphylococcus aureus; assay: Antibacterial activity against Staphylococcus aureus ATCC 6538 after 18 hrs by serial agar dilution method; format: functional; settings: ATCC 6538, 18 h; procedure, shortened: as §2
# [5] = tested on: Micrococcus luteus; assay: Antibacterial activity against Micrococcus luteus ATCC 10240 at 400 ug/disc after 18 hrs by disc diffusion assay; format: functional; settings: ATCC 10240, 18 h, read-out: IZ; procedure, shortened: as §1
# [6] = tested on: Escherichia coli; assay: Antibacterial activity against Escherichia coli NCTC 8196 at 400 ug/disc after 18 hrs by disc diffusion assay; format: functional, organism-based; procedure, shortened: as §1
# [7] = tested on: Pseudomonas aeruginosa; assay: Antibacterial activity against Pseudomonas aeruginosa ATCC 15442 at 400 ug/disc after 18 hrs by disc diffusion assay; format: functional, organism-based; procedure, shortened: as §1
# [8] = tested on: Staphylococcus aureus; assay: Antibacterial activity against Staphylococcus aureus ATCC 29213 at 400 ug/disc after 18 hrs by disc diffusion assay; format: functional; settings: ATCC 29213, 18 h, read-out: IZ; procedure, shortened: as §1
# [9] = tested on: Enterococcus hirae; assay: Antibacterial activity against Enterococcus hirae ATCC 10541 after 18 hrs by serial agar dilution method; format: functional; settings: ATCC 10541, 18 h
# Procedure, shortened: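 Twofold serial agar dilution MIC in Mueller–Hinton II agar (CLSI), run only for compounds that gave an inhibition zone in disc assay. DMSO solutions tested at 3.125–400 µg/ml in agar. Final inoculum 10^5 CFU/ml. Read after 18 h at 35 °C. DMSO control included.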
# [10] = tested on: Bacillus subtilis; assay: Antibacterial activity against Bacillus subtilis ATCC 6633 at 400 ug/disc after 18 hrs by disc diffusion assay; format: functional; settings: ATCC 6633, 18 h, read-out: IZ; procedure, shortened: as §1
# [11] = tested on: Escherichia coli; assay: Antibacterial activity against Escherichia coli ATCC 25922 at 400 ug/disc after 18 hrs by disc diffusion assay; format: functional, organism-based; procedure, shortened: as §1
# [12] = tested on: Candida albicans; assay: Antifungal activity against Candida albicans ATCC 10231 at 400 ug/disc after 24 hrs by disc diffusion assay; format: functional
# Procedure, shortened: (§3)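 Disc diffusion on RPMI agar with 2% glucose per CLSI guidelines. Discs 9 mm filter paper, loaded from ethanol solution with 400 µg compound, dried before placing on the agar. Inhibition zone diameter read after incubation at 35 °C. Fluconazole control at 25 µg per disc.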
# [13] = tested on: Pseudomonas aeruginosa; assay: Antibacterial activity against Pseudomonas aeruginosa NCTC 6749 at 400 ug/disc after 18 hrs by disc diffusion assay; format: functional, organism-based; procedure, shortened: as §1
# [14] = tested on: Escherichia coli; assay: Antibacterial activity against Escherichia coli ATCC 10538 at 400 ug/disc after 18 hrs by disc diffusion assay; format: functional, organism-based; procedure, shortened: as §1
# [15] = tested on: Staphylococcus aureus; assay: Antibacterial activity against Staphylococcus aureus NCTC 4163 after 18 hrs by serial agar dilution method; format: functional; settings: NCTC 4163, 18 h; procedure, shortened: as §2
# [16] = tested on: Bacillus cereus; assay: Antibacterial activity against Bacillus cereus ATCC 11778 at 400 ug/disc after 18 hrs by disc diffusion assay; format: functional; settings: ATCC 11778, 18 h, read-out: IZ; procedure, shortened: as §1
# [17] = tested on: Candida albicans; assay: Antifungal activity against Candida albicans ATCC 90028 at 400 ug/disc after 24 hrs by disc diffusion assay; format: functional; procedure, shortened: as §3
# [18] = tested on: Staphylococcus aureus; assay: Antibacterial activity against Staphylococcus aureus ATCC 25923 after 18 hrs by serial agar dilution method; format: functional; settings: ATCC 25923, 18 h; procedure, shortened: as §2
# [19] = tested on: Pseudomonas aeruginosa; assay: Antibacterial activity against Pseudomonas aeruginosa ATCC 27853 at 400 ug/disc after 18 hrs by disc diffusion assay; format: functional, organism-based; procedure, shortened: as §1
# [20] = tested on: Bordetella bronchiseptica; assay: Antibacterial activity against Bordetella bronchiseptica ATCC 4617 at 400 ug/disc after 18 hrs by disc diffusion assay; format: functional, organism-based; procedure, shortened: as §1
# [21] = tested on: Micrococcus luteus; assay: Antibacterial activity against Micrococcus luteus ATCC 10240 after 18 hrs by serial agar dilution method; format: functional; settings: ATCC 10240, 18 h; procedure, shortened: as §2
# [22] = tested on: Staphylococcus aureus; assay: Antibacterial activity against Staphylococcus aureus ATCC 6538 at 400 ug/disc after 18 hrs by disc diffusion assay; format: functional; settings: ATCC 6538, 18 h, read-out: IZ; procedure, shortened: as §1
# [23] = tested on: Enterococcus hirae; assay: Antibacterial activity against Enterococcus hirae ATCC 10541 at 400 ug/disc after 18 hrs by disc diffusion assay; format: functional; procedure, shortened: as §1
# [24] = tested on: Micrococcus luteus; assay: Antibacterial activity against Micrococcus luteus ATCC 9341 at 400 ug/disc after 18 hrs by disc diffusion assay; format: functional; procedure, shortened: as §1
# [25] = tested on: Staphylococcus aureus; assay: Antibacterial activity against Staphylococcus aureus NCTC 4163 at 400 ug/disc after 18 hrs by disc diffusion assay; format: functional; settings: NCTC 4163, 18 h, read-out: IZ; procedure, shortened: as §1
# [26] = tested on: Candida parapsilosis; assay: Antifungal activity against Candida parapsilosis ATCC 22019 at 400 ug/disc after 24 hrs by disc diffusion assay; format: functional; procedure, shortened: as §3
# [27] = tested on: Micrococcus luteus; assay: Antibacterial activity against Micrococcus luteus ATCC 9341 after 18 hrs by serial agar dilution method; format: functional; settings: ATCC 9341, 18 h; procedure, shortened: as §2
# [28] = tested on: Staphylococcus aureus; assay: Antibacterial activity against Staphylococcus aureus ATCC 29213 after 18 hrs by serial agar dilution method; format: functional; settings: ATCC 29213, 18 h; procedure, shortened: as §2
# [29] = tested on: Staphylococcus aureus; assay: Antibacterial activity against Staphylococcus aureus ATCC 25923 at 400 ug/disc after 18 hrs by disc diffusion assay; format: functional; settings: ATCC 25923, 18 h, read-out: IZ; procedure, shortened: as §1
# [30] = tested on: Staphylococcus epidermidis; assay: Antibacterial activity against Staphylococcus epidermidis ATCC 12228 at 400 ug/disc after 18 hrs by disc diffusion assay; format: functional; procedure, shortened: as §1
# [31] = tested on: Bacillus cereus; assay: Antibacterial activity against Bacillus cereus ATCC 11778 after 18 hrs by serial agar dilution method; format: functional; settings: ATCC 11778, 18 h; procedure, shortened: as §2
# [32] = tested on: Candida parapsilosis; assay: Antifungal activity against Candida parapsilosis ATCC 22019 at 25 ug/disc after 24 hrs by disc diffusion assay; format: functional; settings: Lodderomyces parapsilosis, ATCC 22019, 24 h; read-out: IZ
# Procedure, shortened: (§4)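 Disc diffusion per CLSI on RPMI agar with 2% glucose. Sterile 9 mm filter-paper discs were loaded at 25 µg per disc, dried, and placed on the agar surface. Plates were incubated at 35 °C, and the diameter of the growth-inhibition zone was read.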
# [33] = tested on: Candida albicans; assay: Antifungal activity against Candida albicans ATCC 90028 at 25 ug/disc after 24 hrs by disc diffusion assay; format: functional; settings: ATCC 90028, 24 h, read-out: IZ; procedure, shortened: as §4
# [34] = tested on: Candida parapsilosis; assay: Antifungal activity against Candida parapsilosis ATCC 22019 after 24 hrs by serial agar dilution method; format: functional; settings: Lodderomyces parapsilosis, ATCC 22019, 24 h
# Procedure, shortened: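 Twofold serial agar dilution per CLSI on RPMI agar with 2% glucose. Agents were dissolved in DMSO and tested at 3.125–400 µg/ml in the solid medium, with a DMSO control. Final inoculum was 10^4 CFU/mL.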
# [35] = tested on: Candida albicans; assay: Antifungal activity against Candida albicans ATCC 10231 at 25 ug/disc after 24 hrs by disc diffusion assay; format: functional; settings: ATCC 10231, 24 h, read-out: IZ; procedure, shortened: as §4
Compound,Activity [1],MIC [2],MIC [3],MIC [4],zone of inhibition at 400 µg/disc [5],Activity [6],Activity [7],zone of inhibition at 400 µg/disc [8],MIC [9],zone of inhibition at 400 µg/disc [10],Activity [11],Activity [12],Activity [13],Activity [14],MIC [15],zone of inhibition at 400 µg/disc [16],Activity [17],MIC [18],Activity [19],Activity [20],also measured
C=CCOC(=O)[C@@H](C)[C@H](OC)[C@H](C)[C@H]1O[C@@]2(CC[C@@](C)([C@H]3CC[C@@](CC)([C@@H]4O[C@@H]([C@H]5O[C@@](O)(CO)[C@H](C)C[C@@H]5C)C[C@@H]4C)O3)O2)C[C@H](O)[C@H]1C,inactive,100 µg/mL,12.5 µg/mL,100 µg/mL,11 mm,inactive,inactive,13 mm,> 400 µg/mL,15 mm,inactive,inactive,inactive,inactive,100 µg/mL,14 mm,inactive,100 µg/mL,inactive,inactive,MIC [21]: 50 µg/mL; zone of inhibition at 400 µg/disc [22]: 13 mm; Activity [23]: inactive; Activity [24]: inactive; zone of inhibition at 400 µg/disc [25]: 13 mm; Activity [26]: inactive; MIC [27]: 100 µg/mL; MIC [28]: 100 µg/mL; zone of inhibition at 400 µg/disc [29]: 11 mm; Activity [30]: inactive; MIC [31]: 12.5 µg/mL
OC(Cn1cncn1)(Cn1cncn1)c1ccc(F)cc1F [FLUCONAZOLE],,,,,,,,,,,,,,,,,,,,,zone of inhibition at 25 µg/disc [32]: 22 mm; zone of inhibition at 25 µg/disc [33]: 32 mm; MIC [34]: 2 µg/mL; zone of inhibition at 25 µg/disc [35]: 22 mm
CC[C@@]1([C@@H]2O[C@@H]([C@H]3O[C@@](O)(CO)[C@H](C)C[C@@H]3C)C[C@@H]2C)CC[C@H]([C@]2(C)CC[C@]3(C[C@H](O)[C@@H](C)[C@@H]([C@@H](C)[C@@H](OC)[C@H](C)C(=O)OCCOCCOCCOC)O3)O2)O1,inactive,100 µg/mL,25 µg/mL,100 µg/mL,13 mm,inactive,inactive,17 mm,> 400 µg/mL,20 mm,inactive,inactive,inactive,inactive,100 µg/mL,19 mm,inactive,50 µg/mL,inactive,inactive,"MIC [21]: 50 µg/mL; zone of inhibition at 400 µg/disc [22]: 17 mm; Activity [23]: inactive; zone of inhibition at 400 µg/disc ([24]; ATCC 9341, 18 h, read-out: IZ): 11 mm; zone of inhibition at 400 µg/disc [25]: 19 mm; Activity [26]: inactive; MIC [27]: 200 µg/mL; MIC [28]: 50 µg/mL; zone of inhibition at 400 µg/disc [29]: 19 mm; zone of inhibition at 400 µg/disc ([30]; ATCC 12228, 18 h, read-out: IZ): 13 mm; MIC [31]: 50 µg/mL"
